Experimental findings from ChEMBL document CHEMBL4339193, “Phenotypic Screening-Based Identification of 3,4-Disubstituted Piperidine Derivatives as Macrophage M2 Polarization Modulators: An Opportunity for Treating Multiple Sclerosis” (J Med Chem, 2019) are described below.

Calls of active or inactive are those of the source. The rule behind the calls is not given here.

Broadly, the AUC(0-inf) is the area under the concentration-time curve extrapolated to infinity.

Series [1] has as its system BMDM. In words: Modulation of M1 polarization in C57BL/6J mouse BMDM cells assessed as up regulation of TNFalpha expression at 300 nM measured after 4 to 24 hrs by Western blot analysis. Type of series: cell-based. As to conditions: 0.3 µM. Summed up:
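BMDMs lysed in pH 7.6 buffer with 1% Triton X-100, phosphatase inhibitor and 1 mM PMSF. Proteins separated by SDS-PAGE, blotted to PVDF and probed with anti-Arg-1, anti-Ym1 or anti-TNF-α, then ECL detection; GAPDH as loading control.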
(In general: A western blot detects proteins with antibodies after separation by electrophoresis.)

In series [2] the test system is RAW264.7. In words: Modulation of M2 polarization in mouse RAW264.7 cells assessed as up regulation of CD163 mRNA expression at 300 nM measured after 24 hrs by qRT-PCR analysis. The format is functional, cell-based. For orientation: Quantitative PCR measures a nucleic acid by following its amplification.
Series [3] concerns the target RAC-alpha serine/threonine-protein kinase (Mus musculus) (UniProt P31750). In words: Stimulation of AKT phosphorylation at 473 residue in mouse RAW264.7 cells at 300 nM measured after 4 to 24 hrs by Western blot analysis. The format is cell-based. Summed up:
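Cell lysates separated by SDS-PAGE, transferred to PVDF and probed for Akt, p-Akt(308), p-Akt(473), Stat3, p-Stat3(Y705), Stat6 and p-Stat6; ECL detection, GAPDH as loading control.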

In series [4] the test system is BMDM. In words: Inhibition of LPS-induced M1 polarization in C57BL/6J mouse BMDM cells assessed as down regulation of CD86 mRNA expression at 300 nM measured after 24 hrs by qRT-PCR analysis. Type of series: functional, cell-based. In short, it runs like this: (§1)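 BMDMs pre-incubated 24 h with 50 ng/ml LPS to induce M1, then treated 24 h with 300 nM compound. Total RNA extracted with Trizol; Mcp1, Inos and Cd86 mRNA measured by qRT-PCR. Mean ± SEM.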

The subject of series [5] is Mus musculus. In words: Antiinflammatory activity in C57BL/6J mouse model of MOG (35 to 55 residues)/pertussis toxin/complete Freund's adjuvant-induced experimental allergic encephalomyelitis assessed as reduction in development of clinical symptoms at 200 mg/kg, ig administered daily starting from 7 days post-immunization up to 26 days. Type of series: functional, organism-based. Summed up:
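MOG35-55/CFA EAE mice received daily saline vehicle, 100 or 200 mg/kg drug, or dexamethasone 10 mg/kg from day 7 post-immunisation. Clinical signs were scored on a 0-5 scale (e.g. 3 = complete bilateral hind limb paralysis, 5 = death). Mean scores used n=5.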

In series [6] the test system is Mus musculus. In words: Antiinflammatory activity in C57BL/6J mouse model of MOG (35 to 55 residues)/pertussis toxin/complete Freund's adjuvant-induced experimental allergic encephalomyelitis assessed as effect on Treg cell population in CNS by measuring change in CD4 level at 200 mg/kg, ig administered daily starting from 7 days post-immunization measured after 13 to 19 days post-immunization by flow cytometry analysis. Type of series: functional, organism-based. In short, it runs like this:
(§2)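 MOG35-55/CFA EAE mice were dosed daily in saline from day 7 and sampled between days 13 and 19. Spleens and dLNs were mechanically dissociated to single cells. CNS cells came from collagenase IV digestion and a 70%/30% Percoll gradient. Cells were surface-stained with fluorochrome antibodies, including CD4, CD11b, CD11c and MHC-II, and analysed by flow cytometry.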
A general note: In flow cytometry, cells or beads pass a laser one at a time.

Series [7] concerns BMDM. In words: Inhibition of LPS-induced M1 polarization in C57BL/6J mouse BMDM cells assessed as down regulation of Inos mRNA expression at 300 nM measured after 24 hrs by qRT-PCR analysis. Type of series: functional, cell-based. Summed up: as §1
The test system of series [8] is Mus musculus. In words: Antiinflammatory activity in C57BL/6J mouse model of MOG (35 to 55 residues)/pertussis toxin/complete Freund's adjuvant-induced experimental allergic encephalomyelitis assessed as effect on dendritic cell population in CNS by measuring change in CD11c level at 200 mg/kg, ig administered daily starting from 7 days post-immunization measured after 13 to 19 days post-immunization by flow cytometry analysis. Type of series: functional, organism-based. Summed up:
as §2

Series [9] in a line: AUC (0 to infinity) in Sprague-Dawley rat at 50 mg/kg, po administered as single dose via gavage by LC/MS analysis. As to conditions: in vivo. Type of series: ADME, organism-based. On the set-up: dose 50 mg/kg, time infinity, route oral. In short, it runs like this: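 Single dose in rats; venous blood (100 µL) drawn at 0, 0.5, 1, 2, 4, 8 and 12 h, plasma separated by centrifugation and held at -20 °C. Compound measured by LC/MS; Cmax, Tmax, t1/2 and AUC derived from the concentration–time data.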

Series [10] has as its system RAW264.7. In words: Inhibition of M1 polarization in mouse RAW264.7 cells assessed as down regulation of IL6 mRNA expression at 300 nM measured after 24 hrs by qRT-PCR analysis. The format is functional, cell-based.
Series [11] concerns Mus musculus. In words: Inhibition of M1 polarization in C57BL/6J mouse model of MOG (35 to 55 residues)/pertussis toxin/complete Freund's adjuvant-induced experimental allergic encephalomyelitis assessed as CD86 level in draining lymph nodes at 200 mg/kg, ig administered daily starting from 7 days post-immunization measured after 13 to 19 days post-immunization by flow cytometry analysis (reference value: 18.4%). Type of series: functional. Also noted: scale not given: the % may be the effect or the level left. In short, it runs like this:
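MOG35-55/CFA EAE mice were dosed daily in saline from day 7 and sampled between days 13 and 19. Cells came from spleen and dLN by mechanical dissociation and from CNS by collagenase IV/Percoll. They were stained for F4/80 with CD206 (M2) or CD86 (M1), and each was read by flow cytometry as a percentage of total F4/80+ macrophages.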

Series [12] relates to RAW264.7. In words: Modulation of M2 polarization in mouse RAW264.7 cells assessed as up regulation of CCR7 mRNA expression at 300 nM measured after 24 hrs by qRT-PCR analysis. Type of series: functional, cell-based.

Sequence of RAC-alpha serine/threonine-protein kinase (Mus musculus) (P31750 whole entry): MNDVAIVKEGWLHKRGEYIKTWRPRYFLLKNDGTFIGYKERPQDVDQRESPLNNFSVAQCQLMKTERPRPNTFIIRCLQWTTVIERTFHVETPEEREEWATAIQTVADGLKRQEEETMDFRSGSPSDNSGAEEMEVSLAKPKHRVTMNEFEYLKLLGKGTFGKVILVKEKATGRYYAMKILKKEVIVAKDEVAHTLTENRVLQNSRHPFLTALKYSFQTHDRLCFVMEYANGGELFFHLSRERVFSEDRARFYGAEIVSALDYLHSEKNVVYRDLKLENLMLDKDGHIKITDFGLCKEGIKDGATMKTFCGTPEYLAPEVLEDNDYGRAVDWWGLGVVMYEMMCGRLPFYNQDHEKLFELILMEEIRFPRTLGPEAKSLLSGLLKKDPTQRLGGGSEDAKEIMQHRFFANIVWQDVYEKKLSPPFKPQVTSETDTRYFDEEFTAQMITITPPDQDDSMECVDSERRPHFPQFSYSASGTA

As to `Cl.Cn1ncc(Cl)c1-c1ccc(C(=O)N[C@@H]2CNCC[C@H]2c2cccc(F)c2)cc1`, the Activity entry in series [1] is recorded as “Non-Toxic”; in series [11] it was 11.5%. Further, the result in series [2], in series [3], in series [5] and in [12] was Active. Also, the inhibition result in [4], in series [7] and in series [10] was “Active” in each case. Moreover, the result in [6] and in series [8] was inactive. The molecule also yielded an AUC(0-inf) in series [9] of 4740 ng·h/mL.
